Each structure is given as a SMILES string.

For assay [1], the system named is MT4. Put plainly: Activity against HIV-2 in MT-4 cells (in vitro). The assay is classed as functional, cell-based. To be noted: Homo sapiens. In outline:
(§1)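 MT-4 cells at 5 × 10⁵/mL infected with HIV-1 (IIIB) or HIV-2 (ROD) at about 100 CCID50/mL and exposed to compound dilutions. After 5 days, viable cells counted by trypan blue staining. EC₅₀ is the concentration protecting cells against viral cytopathogenicity by 50%. Mean of two to four independent experiments.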

In assay [2] the test system is CCRF-CEM. Put plainly: Activity against HIV-1 in CEM cells (in vitro). The format is functional, cell-based. The conditions noted are these: Homo sapiens. In a few lines:
(§2)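 Cells at 5 × 10⁵/mL infected with HIV-1 (IIIB) or HIV-2 (ROD) at about 100 CCID50/mL, then mixed with dilutions of test compound. After 4 days, giant cell formation scored microscopically. EC₅₀ is the concentration cutting giant cells by 50%. Mean of two to four independent experiments.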

For assay [3], the system named is MT4. As to the kind of experiment: Activity against HIV-1 in MT-4 cells (in vitro). To be noted: Homo sapiens. The format is functional, cell-based. In a few lines:
as §1

In assay [4] the test system is CCRF-CEM. As to the kind of experiment: Cytotoxic concentration against CEM cells (in vitro). The format is functional. To be noted: Homo sapiens. In outline:
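Mock-infected CEM cultures exposed to compound dilutions alongside the antiviral assay and scored at day 4. CC₅₀ is the concentration reducing cell number by 50%.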

Assay [5] concerns CCRF-CEM. As to the kind of experiment: Compound was tested for activity against HIV-2 in CEM cells. The format is functional, cell-based. To be noted: Homo sapiens. In outline:
as §2

The subject of assay [6] is MT4. As to the kind of experiment: Cytotoxic concentration against MT-4 cells (in vitro). The format is functional. The conditions noted are these: Homo sapiens. In outline: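 Mock-infected MT-4 cultures (5 × 10⁵ cells/mL) exposed to compound dilutions for 5 days. Viable cells counted by trypan blue. CC₅₀ is the concentration reducing viable cell number by 50%.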
Another assay concerns CEM-TK(-) (Homo sapiens). Put plainly: Activity against HIV-1 in CEM/TK cells (in vitro).
The subject of assay [7] is CCRF-CEM. Put plainly: Activity against HIV-2 in CEM cells (in vitro). The format is functional, cell-based. The conditions noted are these: Homo sapiens. In a few lines: as §2

In the case of `COC(=O)C(CC(C)C)NP(=O)(OCC1C=CC(n2cc(C)c(=O)[nH]c2=O)O1)Oc1ccccc1` (stereo not drawn), the EC50 in the assay with MT4 [1] stood at 0.47 µM; with CCRF-CEM [2] it was 1.1 µM; in the assay with MT4 [3], 0.2 µM; in the assay on CCRF-CEM [5] it was 2.23 µM; in the assay with CEM-TK(-) (Homo sapiens) it was 0.4 µM. For the same compound, the values for the CC50 in the assay on CCRF-CEM [4] and in the assay on MT4 [6] were > 250 µM and 61.5 µM, respectively.
On to `COC(=O)C(C)NP(=O)(OC[C@@H]1C=C[C@H](n2cc(C)c(=O)[nH]c2=O)O1)Oc1ccccc1` (stereo partly drawn), for which the EC50 in the assay on MT4 [1] was determined as 0.067 µM; in the assay on CCRF-CEM [2], 0.182 µM; in the assay on MT4 [3], 0.0665 µM; with CCRF-CEM [7], 0.2 µM; in the assay with CEM-TK(-) (Homo sapiens), 0.075 µM. The CC50 in the assay on CCRF-CEM [4] was 100 µM; in the assay on MT4 [6] it was > 100 µM.
Take `COC(=O)C(C)NP(=O)(OC)OCC1C=CC(n2cc(C)c(=O)[nH]c2=O)O1` (stereo not drawn): the EC50 with MT4 [1] was 50.9 µM; in the assay on CCRF-CEM [2], 20 µM; with MT4 [3], 25.4 µM; in the assay with CCRF-CEM [7], 50 µM; in the assay on CEM-TK(-) (Homo sapiens) it was > 250 µM. The CC50 with CCRF-CEM [4] and in the assay with MT4 [6] was > 250 µM in each case.
As for `CCc1ccc(OP(=O)(NC(C)C(=O)OC)OCC2C=CC(n3cc(C)c(=O)[nH]c3=O)O2)cc1` (stereo not drawn), the EC50 in the assay on MT4 [1] was 0.063 µM; in the assay on CCRF-CEM [2], 0.07 µM; in the assay on MT4 [3], 0.057 µM; in the assay with CCRF-CEM [7], 0.16 µM; in the assay with CEM-TK(-) (Homo sapiens), 0.06 µM. In addition, the CC50 was 60 µM in the assay with CCRF-CEM [4] and > 100 µM with MT4 [6].
For the compound `COC(=O)C(NP(=O)(OCC1C=CC(n2cc(C)c(=O)[nH]c2=O)O1)Oc1ccccc1)C(C)C` (stereo not drawn), the EC50 in the assay on MT4 [1] came out at 11.2 µM; in the assay on CCRF-CEM [2] it was 12.5 µM; in the assay with MT4 [3] it was 3.58 µM; in the assay on CCRF-CEM [7], 12.5 µM; in the assay on CEM-TK(-) (Homo sapiens), 4 µM. Besides, the CC50 in the assay on CCRF-CEM [4] and with MT4 [6] was > 250 µM throughout.
As to `COC(=O)CNP(=O)(OCC1C=CC(n2cc(C)c(=O)[nH]c2=O)O1)Oc1ccccc1` (stereo not drawn), the EC50 in the assay on MT4 [1] was 6.71 µM; with CCRF-CEM [2], 6 µM; in the assay on MT4 [3], 1.34 µM; in the assay on CCRF-CEM [7], 6 µM; in the assay with CEM-TK(-) (Homo sapiens) it was 7 µM. For the same compound, the cytotoxic concentration (CC50) in the assay with CCRF-CEM [4] and with MT4 [6] was > 250 µM throughout.
Take `CCOP(=O)(NC(C)C(=O)OC)OCC1C=CC(n2cc(C)c(=O)[nH]c2=O)O1` (stereo not drawn): the EC50 worked out at 62.5 µM with MT4 [1]; 48 µM in the assay with CCRF-CEM [2]; 28.5 µM in the assay on MT4 [3]; 240 µM in the assay with CCRF-CEM [7]; 48 µM with CEM-TK(-) (Homo sapiens). The CC50 in the assay with CCRF-CEM [4] and in the assay on MT4 [6] was > 250 µM in each case.
As for `COC(=O)C(Cc1ccccc1)NP(=O)(OCC1C=CC(n2cc(C)c(=O)[nH]c2=O)O1)Oc1ccccc1` (stereo not drawn), the EC50 with MT4 [1] was 0.38 µM; in the assay with CCRF-CEM [2] it was 0.8 µM; in the assay on MT4 [3], 0.19 µM; with CCRF-CEM [7] it was 1.35 µM; in the assay with CEM-TK(-) (Homo sapiens) it was 0.33 µM. The CC50 in the assay on CCRF-CEM [4] amounted to 216 µM; in the assay on MT4 [6] it was 34.1 µM.
With `COC(=O)C(CCSC)NP(=O)(OCC1C=CC(n2cc(C)c(=O)[nH]c2=O)O1)Oc1ccccc1` (stereo not drawn), the EC50 was 0.38 µM in the assay on MT4 [1]; 0.6 µM with CCRF-CEM [2]; 0.23 µM in the assay on MT4 [3]; 0.8 µM in the assay with CCRF-CEM [7]; 0.33 µM with CEM-TK(-) (Homo sapiens). The CC50 was > 250 µM in the assay on CCRF-CEM [4] and 22 µM with MT4 [6].
Regarding `COC(=O)C(C)NP(=O)(OCC1C=CC(n2cc(C)c(=O)[nH]c2=O)O1)Oc1ccc(Br)cc1Br` (stereo not drawn), the EC50 with CCRF-CEM [2] came out at 0.04 µM; in the assay on CCRF-CEM [7], 0.055 µM; in the assay with CEM-TK(-) (Homo sapiens) it was 0.025 µM. Moreover, it took 16 µM to reach half-maximal cytotoxicity in the assay on CCRF-CEM [4] (CC50).
On to `COC(=O)C(C)NP(=O)(OC[C@@H]1C=C[C@H](n2cc(C)c(=O)[nH]c2=O)O1)Oc1cccc(C(F)(F)F)c1` (stereo partly drawn), for which the EC50 with MT4 [1] amounted to 0.11 µM; in the assay on CCRF-CEM [2], 0.15 µM; with MT4 [3], 0.046 µM; with CCRF-CEM [7], 0.15 µM; with CEM-TK(-) (Homo sapiens) it was 0.11 µM. Moreover, the CC50 with CCRF-CEM [4] came to 29.8 µM; in the assay on MT4 [6], 9.75 µM.
Regarding `COC(=O)C(C)NP(=O)(OCC1C=CC(n2cc(C)c(=O)[nH]c2=O)O1)Oc1cc(Cl)cc(Cl)c1` (stereo not drawn), the EC50 was found to be 0.12 µM in the assay on MT4 [1]; 0.11 µM in the assay on CCRF-CEM [2]; 0.037 µM with MT4 [3]; 0.15 µM with CCRF-CEM [7]; 0.11 µM with CEM-TK(-) (Homo sapiens). Further, the CC50 with CCRF-CEM [4] was found to be 26.9 µM; in the assay with MT4 [6], 10.5 µM.
For the compound `Cc1cn([C@H]2C=C[C@@H](CO)O2)c(=O)[nH]c1=O` [STAVUDINE], the EC50 came to 0.77 µM with MT4 [1]; 0.8 µM in the assay with CCRF-CEM [2]; 0.651 µM in the assay with MT4 [3]; 0.775 µM with CCRF-CEM [7]; 33.3 µM with CEM-TK(-) (Homo sapiens). The CC50 in the assay on CCRF-CEM [4] was found to be 174 µM; with MT4 [6], 19 µM.
For `Cc1cn([C@H]2C[C@H](N=[N+]=[N-])[C@@H](CO)O2)c(=O)[nH]c1=O` [ZIDOVUDINE], the CC50 was > 500 µM in the assay on CCRF-CEM [4] and 6 µM in the assay on MT4 [6]. Besides, in the assay with CEM-TK(-) (Homo sapiens), the EC50 is > 100 µM.
With `COC(=O)C(C)NP(=O)(OCC1C=CC(n2cc(C)c(=O)[nH]c2=O)O1)Oc1c(F)c(F)c(F)c(F)c1F` (stereo not drawn), the EC50 in the assay with MT4 [1] was 4.07 µM; with CCRF-CEM [2], 2.5 µM; in the assay with MT4 [3], 1.72 µM; with CCRF-CEM [7], 3.7 µM; with CEM-TK(-) (Homo sapiens), 8.5 µM. Also, the CC50 is 115 µM in the assay on CCRF-CEM [4] and 82.2 µM in the assay on MT4 [6].

The record behind these values is ChEMBL document CHEMBL1129557, “Aryl phosphoramidate derivatives of d4T have improved anti-HIV efficacy in tissue culture and may act by the generation of a novel intracellular metabolite” (J Med Chem, 1996).
